# Data as given in ChEMBL document CHEMBL5303300, “EUbOPEN Chemogenomics Library - Multiplex” (2023).
# Where “and” joins values, the source holds several entries; their conditions need not be identical. Equal entries are not always repeated.
# System: Fibroblast
# Test: Multiplex assay against human fibroblast
# Type: toxicity, cell-based
# Settings: number of replicates 2
# Procedure, shortened: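 Phenotypes for tubulin, mitochondrial mass and membrane permeability are expressed as per cents of healthy-nucleus cells. Cells were stained live at seeding with Hoechst33342, BioTracker Green Microtubule Cytoskeleton Dye, MitoTracker Red and Annexin V Alexa Fluor 680, then imaged after compound addition on a CQ1 microscope at 37°C and 5% CO2. Machine-learning gating in CellPathfinder separated Hoechst high-intensity objects from normal cells, divided normal cells by nuclear state (healthy, pyknosed, fragmented) and divided pyknosed cells into mitotic or apoptotic.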
# [1] = 12 h, 1 µM, compound concentration 1 uM
# [2] = 12 h, 10 µM, compound concentration 10 uM
# [3] = 24 h, 1 µM, compound concentration 1 uM
# [4] = 24 h, 10 µM, compound concentration 10 uM
# [5] = 48 h, 1 µM, compound concentration 1 uM
# [6] = 48 h, 10 µM, compound concentration 10 uM
structure (smiles),measurement,setting,value
C=CC(=O)Nc1cccc(C)c1Nc1ncc2cc(-c3c(Cl)c(OC)cc(OC)c3Cl)ccc2n1,Population Apoptotic (%),[1],30% and 35%
same,Population Fragmented Nuclei (%),[1],11% and 9%
same,Population Healthy Nuclei (%),[1],73% and 66%
same,Population Hoechst High Intensity Objects (%),[1],0%
same,Population Membrane Permeable-Phenotype (%),[1],4%
same,Population Mitochondria Different-Phenotype (%),[1],0% and 1%
same,Population Mitotic Cells (%),[1],69% and 64%
same,Population Normal (%),[1],100% and 99%
same,Population Pyknosed Nuclei (%),[1],14% and 23%
same,Population Tubulin-Different-Phenotype (%),[1],12% and 9%
same,Total Cell Count,[1],248 and 242
same,Population Apoptotic (%),[2],60% and 47%
same,Population Fragmented Nuclei (%),[2],35% and 15%
same,Population Healthy Nuclei (%),[2],40% and 60%
same,Population Membrane Permeable-Phenotype (%),[2],0% and 8%
same,Population Mitochondria Different-Phenotype (%),[2],1% and 4%
same,Population Mitotic Cells (%),[2],40% and 52%
same,Population Normal (%),[2],71% and 100%
same,Population Pyknosed Nuclei (%),[2],24% and 23%
same,Population Tubulin-Different-Phenotype (%),[2],17% and 21%
same,Total Cell Count,[2],202 and 201
same,Population Apoptotic (%),[3],48% and 60%
same,Population Fragmented Nuclei (%),[3],10% and 9%
same,Population Healthy Nuclei (%),[3],71%
same,Population Hoechst High Intensity Objects (%),[3],0%
same,Population Membrane Permeable-Phenotype (%),[3],3% and 5%
same,Population Mitochondria Different-Phenotype (%),[3],1%
same,Population Mitotic Cells (%),[3],51% and 40%
same,Population Normal (%),[3],99%
same,Population Pyknosed Nuclei (%),[3],17% and 19%
same,Population Tubulin-Different-Phenotype (%),[3],8% and 9%
same,Total Cell Count,[3],245 and 232
same,Population Apoptotic (%),[4],71% and 63%
same,Population Fragmented Nuclei (%),[4],38% and 17%
same,Population Healthy Nuclei (%),[4],41% and 63%
same,Population Membrane Permeable-Phenotype (%),[4],0% and 1%
same,Population Mitochondria Different-Phenotype (%),[4],0% and 9%
same,Population Mitotic Cells (%),[4],28% and 36%
same,Population Normal (%),[4],60% and 100%
same,Population Pyknosed Nuclei (%),[4],20% and 19%
same,Population Tubulin-Different-Phenotype (%),[4],7% and 20%
same,Total Cell Count,[4],283 and 188
same,Population Apoptotic (%),[5],61% and 67%
same,Population Fragmented Nuclei (%),[5],12%
same,Population Healthy Nuclei (%),[5],73%
same,Population Hoechst High Intensity Objects (%),[5],0%
same,Population Membrane Permeable-Phenotype (%),[5],3% and 5%
same,Population Mitochondria Different-Phenotype (%),[5],1% and 0%
same,Population Mitotic Cells (%),[5],38% and 32%
same,Population Normal (%),[5],100%
same,Population Pyknosed Nuclei (%),[5],13% and 14%
same,Population Tubulin-Different-Phenotype (%),[5],6% and 14%
same,Total Cell Count,[5],243 and 214
same,Population Apoptotic (%),[6],83%
same,Population Fragmented Nuclei (%),[6],40% and 15%
same,Population Healthy Nuclei (%),[6],40% and 71%
same,Population Membrane Permeable-Phenotype (%),[6],1% and 4%
same,Population Mitochondria Different-Phenotype (%),[6],4%
same,Population Mitotic Cells (%),[6],16%
same,Population Normal (%),[6],52% and 100%
same,Population Pyknosed Nuclei (%),[6],18% and 12%
same,Population Tubulin-Different-Phenotype (%),[6],10% and 11%
same,Total Cell Count,[6],309 and 189
Cc1cn(CCN2CCN(c3ccccc3-c3cc(C#N)cc(C(=O)NCCCN4CCCC4)c3)CC2)c2ccccc12,Population Apoptotic (%),[1],16% and 47%
same,Population Fragmented Nuclei (%),[1],13% and 14%
same,Population Healthy Nuclei (%),[1],70% and 63%
same,Population Hoechst High Intensity Objects (%),[1],0%
same,Population Membrane Permeable-Phenotype (%),[1],10% and 8%
same,Population Mitochondria Different-Phenotype (%),[1],1% and 5%
same,Population Mitotic Cells (%),[1],83% and 52%
same,Population Normal (%),[1],100%
same,Population Pyknosed Nuclei (%),[1],16% and 21%
same,Population Tubulin-Different-Phenotype (%),[1],41% and 35%
same,Total Cell Count,[1],222 and 214
same,Population Apoptotic (%),[2],40% and 37%
same,Population Fragmented Nuclei (%),[2],28% and 31%
same,Population Healthy Nuclei (%),[2],51% and 56%
same,Population Hoechst High Intensity Objects (%),[2],0%
same,Population Membrane Permeable-Phenotype (%),[2],7% and 5%
same,Population Mitochondria Different-Phenotype (%),[2],20% and 17%
same,Population Mitotic Cells (%),[2],59% and 62%
same,Population Normal (%),[2],100%
same,Population Pyknosed Nuclei (%),[2],19% and 12%
same,Population Tubulin-Different-Phenotype (%),[2],82% and 83%
same,Total Cell Count,[2],248 and 358
same,Population Apoptotic (%),[3],33% and 60%
same,Population Fragmented Nuclei (%),[3],14% and 20%
same,Population Healthy Nuclei (%),[3],73% and 65%
same,Population Hoechst High Intensity Objects (%),[3],0%
same,Population Membrane Permeable-Phenotype (%),[3],5% and 3%
same,Population Mitochondria Different-Phenotype (%),[3],3% and 10%
same,Population Mitotic Cells (%),[3],66% and 39%
same,Population Normal (%),[3],100%
same,Population Pyknosed Nuclei (%),[3],11% and 13%
same,Population Tubulin-Different-Phenotype (%),[3],37% and 33%
same,Total Cell Count,[3],209 and 243
same,Population Apoptotic (%),[4],81% and 82%
same,Population Fragmented Nuclei (%),[4],17% and 27%
same,Population Healthy Nuclei (%),[4],57% and 55%
same,Population Hoechst High Intensity Objects (%),[4],0%
same,Population Membrane Permeable-Phenotype (%),[4],2%
same,Population Mitochondria Different-Phenotype (%),[4],51% and 58%
same,Population Mitotic Cells (%),[4],18% and 17%
same,Population Normal (%),[4],99%
same,Population Pyknosed Nuclei (%),[4],25% and 17%
same,Population Tubulin-Different-Phenotype (%),[4],93% and 88%
same,Total Cell Count,[4],197 and 332
same,Population Apoptotic (%),[5],44% and 76%
same,Population Fragmented Nuclei (%),[5],19% and 24%
same,Population Healthy Nuclei (%),[5],77% and 70%
same,Population Hoechst High Intensity Objects (%),[5],0%
same,Population Membrane Permeable-Phenotype (%),[5],2% and 3%
same,Population Mitochondria Different-Phenotype (%),[5],0% and 3%
same,Population Mitotic Cells (%),[5],55% and 23%
same,Population Normal (%),[5],100% and 99%
same,Population Pyknosed Nuclei (%),[5],3% and 5%
same,Population Tubulin-Different-Phenotype (%),[5],23% and 17%
same,Total Cell Count,[5],241 and 237
same,Population Apoptotic (%),[6],95%
same,Population Fragmented Nuclei (%),[6],9% and 17%
same,Population Healthy Nuclei (%),[6],46% and 62%
same,Population Hoechst High Intensity Objects (%),[6],1% and 0%
same,Population Membrane Permeable-Phenotype (%),[6],6% and 1%
same,Population Mitochondria Different-Phenotype (%),[6],75% and 67%
same,Population Mitotic Cells (%),[6],4%
same,Population Normal (%),[6],98% and 99%
same,Population Pyknosed Nuclei (%),[6],43% and 19%
same,Population Tubulin-Different-Phenotype (%),[6],93% and 91%
same,Total Cell Count,[6],144 and 240
